From ChEMBL document CHEMBL1123585, “Differential effects of N-terminal modifications on the biological potencies of growth hormone releasing factor analogues with varying chain lengths” (1987)
One block for each compound: values may come before it.

Key:
Rattus norvegicus [1] = assay: Effect on growth hormone release(GRF) was determined in nembutal-anesthetized rat, at dose of 4 ug/100 g body weight.; type: functional, organism-based
Outline: (§1)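 Male Charles River rats (175-275 g), anesthetized with sodium pentobarbital 6 mg/100 g body weight. Six to nine per group. Peptide or saline given subcutaneously in 0.5 mL, 30 min after anesthetic. Jugular vein blood taken 15 min post-injection. Plasma GH measured by radioimmunoassay and reported as ng/mL, mean ± SEM.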

[2] = target: T1, Growth hormone-releasing hormone receptor (Rattus norvegicus) (UniProt Q02644); assay: Tested for the potency of growth hormone (GRF) on subcutaneous administration in anesthetized male Charles River rats; type: functional, organism-based
T1 sequence (whole entry): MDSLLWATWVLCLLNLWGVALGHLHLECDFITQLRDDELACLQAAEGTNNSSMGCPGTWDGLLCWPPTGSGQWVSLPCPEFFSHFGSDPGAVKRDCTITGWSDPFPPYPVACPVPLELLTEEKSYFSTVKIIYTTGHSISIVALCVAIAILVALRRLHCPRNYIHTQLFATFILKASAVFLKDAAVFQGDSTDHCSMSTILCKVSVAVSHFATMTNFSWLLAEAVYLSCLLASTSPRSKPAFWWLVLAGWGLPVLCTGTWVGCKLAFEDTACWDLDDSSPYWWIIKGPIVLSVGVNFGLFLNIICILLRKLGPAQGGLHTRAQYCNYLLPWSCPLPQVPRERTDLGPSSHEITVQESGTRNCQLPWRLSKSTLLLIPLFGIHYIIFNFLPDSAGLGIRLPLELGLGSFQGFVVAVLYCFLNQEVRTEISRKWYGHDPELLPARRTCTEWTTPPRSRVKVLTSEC
Outline: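 Pentobarbital-anesthetized male rats (175-275 g), six to nine per group, received two subcutaneous doses of analogue or of reference GRF(1-29)NH2, in 0.5 mL, 30 min after anesthesia. Plasma GH measured by RIA 15 min later. Potency with 95% confidence limits calculated from a four-point assay design by the Pugsley method.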

[3] = target: T1, Growth hormone-releasing hormone receptor (Rattus norvegicus); assay: Effect on growth hormone release(GRF) was determined in nembutal-anesthetized rat, at dose of 10 ug/100 g body weight.; type: functional; outline: as §1
[4] = target: T1, Growth hormone-releasing hormone receptor (Rattus norvegicus); assay: In vitro rat pituitary cell growth hormone response was obtained; type: functional, cell-based; details: Pituitary gland cell
Rattus norvegicus [5] = assay: Effect on growth hormone release(GRF) was determined in nembutal-anesthetized rat, at dose of 0.2 ug/100 g body weight.; type: functional, organism-based; outline: as §1
Rattus norvegicus [6] = species on record: Rattus norvegicus; assay: In vitro rat pituitary cell growth hormone response to the compound was obtained; type: functional, Pituitary gland cell
Rattus norvegicus [7] = assay: Effect on growth hormone release(GRF) was determined in nembutal-anesthetized rat, at dose of 0.5 ug/100 g body weight.; type: functional, organism-based; outline: as §1
Rattus norvegicus [8] = assay: Effect on growth hormone release(GRF) was determined in nembutal-anesthetized rat, at dose of 1 ug/100 g body weight.; type: functional, organism-based; outline: as §1
Rattus norvegicus [9] = assay: Effect on growth hormone release(GRF) was determined in nembutal-anesthetized rat, at dose of 0.4 ug/100 g body weight.; type: functional, organism-based; outline: as §1
Rattus norvegicus [10] = assay: Effect on growth hormone release(GRF) was determined in nembutal-anesthetized rat, at dose of 80 ug/100 g body weight.; type: functional, organism-based; outline: as §1
Rattus norvegicus [11] = assay: Effect on growth hormone release(GRF) was determined in nembutal-anesthetized rat, at dose of 32 ug/100 g body weight.; type: functional, organism-based; outline: as §1

- Potency [2]: 199%
- Plasma GH release [3]: 2170 ng/mL
- Potency [4]: 83%
Compound: CC[C@H](C)[C@H](NC(=O)[C@H](C)NC(=O)[C@@H](CC(=O)O)NC(=O)[C@H](C)NC(=O)[C@@H](N)Cc1ccc(O)cc1)C(=O)N[C@@H](Cc1ccccc1)C(=O)N[C@H](C(=O)N[C@H](CC(N)=O)C(=O)N[C@@H](CO)C(=O)N[C@@H](Cc1ccc(O)cc1)C(=O)N[C@@H](CCCN=C(N)N)C(=O)N[C@@H](CCCCN)C(=O)N[C@H](C(=O)N[C@@H](CC(C)C)C(=O)NCC(=O)N[C@@H](CCC(N)=O)C(=O)N[C@@H](CC(C)C)C(=O)N[C@@H](CO)C(=O)N[C@@H](C)C(=O)N[C@@H](CCCN=C(N)N)C(=O)N[C@@H](CCCCN)C(=O)N[C@@H](CC(C)C)C(=O)N[C@@H](CC(C)C)C(=O)N[C@@H](CCC(N)=O)C(=O)N[C@@H](CC(=O)O)C(=O)N[C@H](C(=O)N[C@@H](CC(C)C)C(N)=O)[C@@H](C)CC)C(C)C)[C@@H](C)O
- Plasma GH release (Rattus norvegicus [1]): 899 ng/mL

- Potency [2]: 4450%
Compound: CC[C@H](C)[C@H](NC(=O)[C@H](C)NC(=O)[C@H](CC(=O)O)NC(=O)[C@@H](C)NC(=O)[C@@H](N)Cc1ccc(O)cc1)C(=O)N[C@@H](Cc1ccccc1)C(=O)N[C@H](C(=O)N[C@@H](CC(N)=O)C(=O)N[C@@H](CO)C(=O)N[C@@H](Cc1ccc(O)cc1)C(=O)N[C@@H](CCCN=C(N)N)C(=O)N[C@@H](CCCCN)C(=O)N[C@H](C(=O)N[C@@H](CC(C)C)C(=O)NCC(=O)N[C@@H](CCC(N)=O)C(=O)N[C@@H](CC(C)C)C(=O)N[C@@H](CO)C(=O)N[C@@H](C)C(=O)N[C@@H](CCCN=C(N)N)C(=O)N[C@@H](CCCCN)C(=O)N[C@@H](CC(C)C)C(=O)N[C@@H](CC(C)C)C(=O)N[C@@H](CCC(N)=O)C(=O)N[C@@H](CC(=O)O)C(=O)N[C@H](C(=O)N[C@@H](CCSC)C(=O)N[C@@H](CO)C(=O)N[C@@H](CCCN=C(N)N)C(N)=O)[C@@H](C)CC)C(C)C)[C@@H](C)O
- Plasma GH release (Rattus norvegicus [5]): 1210 ng/mL
- Potency (Rattus norvegicus [6]): 5340%
- Plasma GH release (Rattus norvegicus [7]): 2180 ng/mL

- Potency [2]: 1630%
Compound: CC[C@H](C)[C@H](NC(=O)[C@H](C)NC(=O)[C@H](CC(=O)O)NC(=O)[C@@H](C)N(C)C(=O)[C@@H](N)Cc1ccc(O)cc1)C(=O)N[C@@H](Cc1ccccc1)C(=O)N[C@H](C(=O)N[C@@H](CC(N)=O)C(=O)N[C@@H](CO)C(=O)N[C@@H](Cc1ccc(O)cc1)C(=O)N[C@@H](CCCN=C(N)N)C(=O)N[C@@H](CCCCN)C(=O)N[C@H](C(=O)N[C@@H](CC(C)C)C(=O)NCC(=O)N[C@@H](CCC(N)=O)C(=O)N[C@@H](CC(C)C)C(=O)N[C@@H](CO)C(=O)N[C@@H](C)C(=O)N[C@@H](CCCN=C(N)N)C(=O)N[C@@H](CCCCN)C(=O)N[C@@H](CC(C)C)C(=O)N[C@@H](CC(C)C)C(=O)N[C@@H](CCC(N)=O)C(=O)N[C@@H](CC(=O)O)C(=O)N[C@H](C(=O)N[C@@H](CCSC)C(=O)N[C@@H](CO)C(=O)N[C@@H](CCCN=C(N)N)C(N)=O)[C@@H](C)CC)C(C)C)[C@@H](C)O
- Plasma GH release (Rattus norvegicus [8]): 1720 ng/mL
- Plasma GH release (Rattus norvegicus [9]): 761 ng/mL

- Potency [2]: 16%
- Potency [4]: 0.004%
Compound: CC[C@H](C)[C@H](NC(=O)[C@H](C)NC(=O)[C@H](CC(=O)O)NC(=O)[C@@H](C)NC(=O)[C@@H](N)Cc1ccc(O)cc1)C(=O)N[C@@H](Cc1ccccc1)C(=O)N[C@H](C(=O)N[C@@H](CC(N)=O)C(=O)N[C@@H](CO)C(=O)N[C@@H](Cc1ccc(O)cc1)C(=O)N[C@@H](CCCN=C(N)N)C(=O)N[C@@H](CCCCN)C(=O)N[C@H](C(=O)N[C@@H](CC(C)C)C(=O)NCC(=O)N[C@@H](CCC(N)=O)C(=O)N[C@@H](CC(C)C)C(=O)N[C@@H](CO)C(=O)N[C@@H](C)C(=O)N[C@@H](CCCN=C(N)N)C(=O)N[C@@H](CCCCN)C(=O)N[C@@H](CC(C)C)C(=O)N[C@@H](CC(C)C)C(=O)N[C@@H](CCC(N)=O)C(N)=O)C(C)C)[C@@H](C)O
- Plasma GH release (Rattus norvegicus [10]): 1370 ng/mL
- Plasma GH release (Rattus norvegicus [11]): 499 ng/mL
